Structures are written as SMILES.

Data set [1] has as its target T1, Cytochrome P450 26A1 (Homo sapiens, UniProt O43174).
T1 sequence (O43174 whole entry): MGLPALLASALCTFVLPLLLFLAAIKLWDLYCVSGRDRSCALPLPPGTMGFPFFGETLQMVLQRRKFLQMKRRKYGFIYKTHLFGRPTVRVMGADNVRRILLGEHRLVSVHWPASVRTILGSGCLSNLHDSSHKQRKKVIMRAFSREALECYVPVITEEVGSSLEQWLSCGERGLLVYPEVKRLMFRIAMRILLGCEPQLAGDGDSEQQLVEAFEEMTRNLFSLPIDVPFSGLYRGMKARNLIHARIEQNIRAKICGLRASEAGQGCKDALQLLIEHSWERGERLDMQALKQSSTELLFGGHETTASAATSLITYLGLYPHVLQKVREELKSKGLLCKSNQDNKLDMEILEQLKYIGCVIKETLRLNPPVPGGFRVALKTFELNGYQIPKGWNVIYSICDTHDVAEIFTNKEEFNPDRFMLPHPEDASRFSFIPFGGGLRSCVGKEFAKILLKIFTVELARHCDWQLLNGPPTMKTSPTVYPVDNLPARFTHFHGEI
Briefly: Inhibition of CYP26A1 (unknown origin).

The test system of data set [2] is HL-60. The data set is described as follows: Growth inhibition of human HL60 cells at 10 uM incubated for 48 hrs by MTT assay. The data set is classed as functional. As to conditions: HL-60, 48 h, read-out: GI. In outline: (§1)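 HL-60 cells plated at 1–104 cells/well (so in the source) and held 24 h at 37 °C, then exposed 48 h to inhibitor at 10 µM and/or ATRA at 0.1 µM. MTT (2 mg/mL) was added for 4 h at 37 °C, the supernatant was discarded, formazan was dissolved in DMSO and absorbance read at 570 nm. Percent growth inhibition reported.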
For orientation: Tetrazolium assays rely on reduction of a dye to a coloured formazan, in cell work by metabolically active cells.

The target of data set [3] is T1, Cytochrome P450 26A1. Briefly: Inhibition of CYP26A1 in ATRA-induced human HL60 cell microsomes incubated for 30 mins in dark condition with NADPH and ATRA by HPLC method. The format is cell-based, HL-60.
Data set [4] deals with HL-60. The data set is described as follows: Growth inhibition of human HL60 cells at 10 uM incubated for 48 hrs in presence of 0.1 uM ATRA by MTT assay. The data set is classed as functional. In outline:
as §1

Data set [5] concerns HL-60. Briefly: Induction of cell differentiation in human HL60 cells at 10 uM incubated for 72 hrs in presence of 0.1 uM ATRA by NBT dye based assay. The data set is classed as functional.
Data set [6] concerns HL-60. Briefly: Induction of cell differentiation in human HL60 cells at 10 uM incubated for 72 hrs by NBT dye based assay. The format is functional.
Data set [7] addresses T1, Cytochrome P450 26A1. Briefly: Inhibition of CYP26A1-mediated ATRA metabolism in human HL60 cells assessed as ATRA level at 5 uM incubated for 96 hrs by HPLC method (reference value: 1.21 uM). The data set is classed as cell-based. As to conditions: hl-60, 96 h.
Data set [8] addresses T1, Cytochrome P450 26A1. The data set is described as follows: Inhibition of CYP26A1-mediated ATRA metabolism in human HL60 cells assessed as ATRA level at 5 uM incubated for 48 hrs by HPLC method (reference value: 4.95 uM). As to conditions: hl-60, 48 h. The data set is classed as cell-based.
Another data set concerns the target Cytochrome P450 2D6 (Homo sapiens, UniProt P10635). Briefly: Inhibition of CYP2D6 (unknown origin) incubated for 45 mins using NADPH and ATRA by HPLC assay. The format is ADME.
In data set [9] the target is T1, Cytochrome P450 26A1. The data set is described as follows: Inhibition of CYP26A1-mediated ATRA metabolism in human HL60 cells assessed as ATRA level at 5 uM incubated for 72 hrs by HPLC method (reference value: 3.6 uM). The data set is classed as cell-based. As to conditions: hl-60, 72 h.
For a further data set, the target named is Cytochrome P450 3A4 (Homo sapiens, UniProt P08684). The data set is described as follows: Inhibition of CYP3A4 (unknown origin) incubated for 45 mins using NADPH by fluorescence assay. The format is ADME.
Sequence of Cytochrome P450 3A4 (P08684 whole entry): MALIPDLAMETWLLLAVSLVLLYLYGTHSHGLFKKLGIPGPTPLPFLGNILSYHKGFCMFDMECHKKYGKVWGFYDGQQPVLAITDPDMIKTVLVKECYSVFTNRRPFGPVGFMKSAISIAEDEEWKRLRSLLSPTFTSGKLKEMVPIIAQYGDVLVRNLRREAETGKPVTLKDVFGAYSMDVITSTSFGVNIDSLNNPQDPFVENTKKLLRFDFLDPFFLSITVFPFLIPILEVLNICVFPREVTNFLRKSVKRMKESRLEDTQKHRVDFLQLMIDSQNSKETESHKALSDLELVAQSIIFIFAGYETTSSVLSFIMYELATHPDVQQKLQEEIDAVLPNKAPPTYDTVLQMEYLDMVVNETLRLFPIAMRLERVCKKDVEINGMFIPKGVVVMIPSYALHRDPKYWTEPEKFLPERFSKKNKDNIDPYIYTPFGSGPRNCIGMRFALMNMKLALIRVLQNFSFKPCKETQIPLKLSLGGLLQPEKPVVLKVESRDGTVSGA
The target in data set [10] is T1, Cytochrome P450 26A1. The data set is described as follows: Inhibition of CYP26A1-mediated ATRA metabolism in human HL60 cells assessed as ATRA level at 5 uM incubated for 24 hrs by HPLC method (reference value: 7.19 uM). The format is cell-based. As to conditions: hl-60, 24 h.
Data set [11] in a line: Selectivity index, ratio of IC50 for CYP3A4 (unknown origin) to IC50 for CYP26A1 in ATRA-induced human HL60 cell microsomes. On the set-up: species or system HL-60.
Data set [12] is described as follows: Selectivity index, ratio of IC50 for CYP2D6 (unknown origin) to IC50 for CYP26A1 in ATRA-induced human HL60 cell microsomes. Also noted: species or system HL-60.
For data set [13], the system named is HL-60. Briefly: Growth inhibition of human HL60 cells at 0.1 uM incubated for 48 hrs by MTT assay. The format is functional. As to conditions: HL-60, 48 h, read-out: GI. The method in brief:
as §1

Data set [14] concerns HL-60. The data set is described as follows: Induction of cell differentiation in human HL60 cells at 0.1 uM incubated for 72 hrs by NBT dye based assay. The format is functional.

Sequence of Cytochrome P450 2D6 (P10635 whole entry): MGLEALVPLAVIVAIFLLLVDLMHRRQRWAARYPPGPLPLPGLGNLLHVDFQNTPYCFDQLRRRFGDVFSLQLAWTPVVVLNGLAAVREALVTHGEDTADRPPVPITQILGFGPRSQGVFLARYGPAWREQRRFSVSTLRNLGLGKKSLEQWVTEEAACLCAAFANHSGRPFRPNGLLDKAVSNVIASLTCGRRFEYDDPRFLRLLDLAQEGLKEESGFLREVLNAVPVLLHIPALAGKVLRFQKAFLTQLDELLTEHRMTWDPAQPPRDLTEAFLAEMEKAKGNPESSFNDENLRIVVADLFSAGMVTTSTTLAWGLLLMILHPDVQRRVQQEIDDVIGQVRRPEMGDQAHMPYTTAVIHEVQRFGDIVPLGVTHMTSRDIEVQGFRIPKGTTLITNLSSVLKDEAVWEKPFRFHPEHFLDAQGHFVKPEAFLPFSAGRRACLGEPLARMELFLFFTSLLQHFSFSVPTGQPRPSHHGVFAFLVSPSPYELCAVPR

As for `CCC(CC)[C@H](c1ccc(Nc2nc3ccccc3s2)cc1)n1cncn1`, on Cytochrome P450 26A1 [1], the IC50 (as a rule, the concentration at which inhibition is half-maximal) stood at 4 nM. In other words, the single-digit nanomolar range.
For the compound `COC(=O)C(Cn1ccnc1)NC(=O)c1ccc(-c2ccccc2)cc1` (stereo not drawn), the inhibition of growth at 10 µM in the data set with HL-60 [2] is 9.64%. Besides, half-maximal inhibition at Cytochrome P450 26A1 [3] (IC50) was put at 370 nM. Besides, in the data set on HL-60 [4], the “growth inhibition (GI)” value is reported as 51.38%. Moreover, the values for the Activity in the data set with HL-60 [5] and with HL-60 [6] were 47.69% and 0%, respectively.
For `CCOC(=O)C(Cn1ccnc1)NC(=O)c1ccc(-c2ccccc2)cc1` (stereo not drawn), in the data set with HL-60 [2], the inhibition of growth at 10 µM was found to be 7.61%. The compound further returned an IC50 at Cytochrome P450 26A1 [3] of 650 nM. Also, the “growth inhibition (GI)” value in the data set on HL-60 [4] is on record as 48.19%. The Activity came out at 45.64% with HL-60 [5] and 0% in the data set on HL-60 [6].
For the compound `CCCOC(=O)C(Cn1ccnc1)NC(=O)c1ccc(-c2ccccc2)cc1` (stereo not drawn), the inhibition of growth at 10 µM in the data set on HL-60 [2] came to 5.04%. For the same compound, on Cytochrome P450 26A1 [3], the IC50 was determined as 790 nM. Besides, the “growth inhibition (GI)” value in the data set with HL-60 [4] is listed as 42.92%. Moreover, the Activity with HL-60 [5] was found to be 44.78%; in the data set with HL-60 [6], 0%.
As to `CC(C)OC(=O)C(Cn1ccnc1)NC(=O)c1ccc(-c2ccccc2)cc1` (stereo not drawn), the inhibition of growth at 10 µM in the data set with HL-60 [2] came out at 6.58%. The IC50 on Cytochrome P450 26A1 [3] turned out to be 540 nM. In addition, the “growth inhibition (GI)” value with HL-60 [4] was 54.58%. Further, the Activity is 53.91% in the data set on HL-60 [5] and 0% with HL-60 [6].
In the same order, the values of `CC(C)COC(=O)C(Cn1ccnc1)NC(=O)c1ccc(-c2ccccc2)cc1` (stereo not drawn) are 8.99%, 970 nM, 46.55%, 39.87% and 0%.
For `COC(=O)C(Cn1ccnc1)NC(=O)c1c(C)nn(-c2ccccc2)c1Cl` (stereo not drawn), the Activity at Cytochrome P450 26A1 [7] amounted to 3.51 µM; at Cytochrome P450 26A1 [8], 7.45 µM; at Cytochrome P450 26A1 [9], 5.67 µM; in the data set on HL-60 [5], 50.51%; on Cytochrome P450 26A1 [10], 9.3 µM; with HL-60 [6], 0%. Also, the IC50 was 5560 nM at Cytochrome P450 2D6, 220 nM at Cytochrome P450 26A1 [3] and 1170 nM against Cytochrome P450 3A4. Moreover, in the data set with HL-60 [2], the inhibition of growth at 10 µM came out at 10.9%. For the same compound, the “growth inhibition (GI)” value in the data set on HL-60 [4] is 55.36%.
For the compound `CCOC(=O)C(Cn1ccnc1)NC(=O)c1c(C)nn(-c2ccccc2)c1Cl` (stereo not drawn), the inhibition of growth at 10 µM with HL-60 [2] turned out to be 7.25%. At Cytochrome P450 26A1 [3], this compound had an IC50 of 600 nM. Besides, the “growth inhibition (GI)” value in the data set on HL-60 [4] was found to be 52.17%. Besides, the Activity in the data set on HL-60 [5] is 46.44%; in the data set with HL-60 [6], 0%.
In the same order, the values of `CCCOC(=O)C(Cn1ccnc1)NC(=O)c1c(C)nn(-c2ccccc2)c1Cl` (stereo not drawn) are 6.59%, 620 nM, 45.58%, 43.83% and 0%.
As for `Cc1nn(-c2ccccc2)c(Cl)c1C(=O)NC(Cn1ccnc1)C(=O)OC(C)C` (stereo not drawn), the “Ratio IC50” value in data set [11] turned out to be 11; in data set [12], 21. Besides, the Activity at Cytochrome P450 26A1 [7] came out at 4.41 µM; on Cytochrome P450 26A1 [8] it was 7.87 µM; at Cytochrome P450 26A1 [9], 6.06 µM; with HL-60 [5], 51.85%; at Cytochrome P450 26A1 [10], 9.22 µM; in the data set with HL-60 [6], 0%. Moreover, the IC50 against Cytochrome P450 2D6 is 9640 nM; against Cytochrome P450 26A1 [3], 460 nM; against Cytochrome P450 3A4 it was 4920 nM. The inhibition of growth at 10 µM in the data set on HL-60 [2] stood at 4.98%. Besides, the “growth inhibition (GI)” value in the data set on HL-60 [4] is 44.79%.
As for `Cc1nn(-c2ccccc2)c(Cl)c1C(=O)NC(Cn1ccnc1)C(=O)OCC(C)C` (stereo not drawn), the inhibition of growth at 10 µM with HL-60 [2] was determined as 8.24%. The IC50 at Cytochrome P450 26A1 [3] was 1020 nM. Further, in the data set with HL-60 [4], the “growth inhibition (GI)” value is listed as 43.54%. For the same compound, the Activity in the data set on HL-60 [5] came to 40.79%; in the data set on HL-60 [6], 0%.
In the same order, the values of `COC(=O)C(Cn1ccnc1)NC(=O)c1nc2ccccc2s1` (stereo not drawn) are 8.64%, 410 nM, 50.36%, 49.11% and 0%.
As to `CCOC(=O)C(Cn1ccnc1)NC(=O)c1nc2ccccc2s1` (stereo not drawn), the inhibition of growth at 10 µM with HL-60 [2] was determined as 6.66%. For the same compound, the IC50 at Cytochrome P450 26A1 [3] amounted to 740 nM. Also, in the data set on HL-60 [4], the “growth inhibition (GI)” value is 45.4%. The results for the Activity in the data set on HL-60 [5] and in the data set with HL-60 [6] were 48.31% and 0%, respectively.
In the same order, the values of `CCCOC(=O)C(Cn1ccnc1)NC(=O)c1nc2ccccc2s1` (stereo not drawn) are 7.64%, 840 nM, 47.83%, 42.62% and 0%.
In the same order, the values of `CC(C)OC(=O)C(Cn1ccnc1)NC(=O)c1nc2ccccc2s1` (stereo not drawn) are 5.04%, 630 nM, 46.36%, 50.85% and 0%.
As for `CC(C)COC(=O)C(Cn1ccnc1)NC(=O)c1nc2ccccc2s1` (stereo not drawn), the inhibition of growth at 10 µM with HL-60 [2] was 9.49%. For the same compound, the IC50 on Cytochrome P450 26A1 [3] came out at 1110 nM. Besides, the “growth inhibition (GI)” value with HL-60 [4] stood at 43.33%. The Activity in the data set on HL-60 [5] came out at 38.62%; in the data set with HL-60 [6], 0%.
`CC(C(c1ccc(Nc2nc3ccccc3s2)cc1)n1cncn1)N(C)C` (stereo not drawn) came in with an IC50 against Cytochrome P450 26A1 [1] of 10 nM.
For the compound `Clc1cccc(C(c2ccc3[nH]cnc3c2)n2ccnc2)c1` (stereo not drawn) [LIAROZOLE], on Cytochrome P450 2D6, the IC50 worked out at 4760 nM. In the data set with HL-60 [2], the inhibition of growth at 10 µM came out at 16.4%. Besides, in the data set on HL-60 [4], the “growth inhibition (GI)” value was 48.37%. Moreover, the Activity in the data set with HL-60 [5] is recorded as 45.55%; with HL-60 [6], 0%.
For the compound `CC1=C(/C=C/C(C)=C/C=C/C(C)=C/C(=O)O)C(C)(C)CCC1` [TRETINOIN], the inhibition of growth at 0.1 µM with HL-60 [13] is 21.8%. This compound registered an Activity in the data set with HL-60 [14] of 28.04%.

(Values after ChEMBL document CHEMBL3616427, “Design, synthesis, and biological evaluation of amide imidazole derivatives as novel metabolic enzyme CYP26A1 inhibitors” (Bioorg Med Chem, 2015).)
